The values that follow come from ChEMBL document CHEMBL3352262, “Synthesis and structure-activity relationships of pteridine dione and trione monocarboxylate transporter 1 inhibitors” (J Med Chem, 2014).

Data set [1] relates to MCF7. Briefly: Growth inhibition of human MCF7 cells overexpressing MCT4 at 10 uM after 4 days by MTT assay. Format: cell-based. The note with it: mcf7, 96 h. The procedure, abridged:
(§1)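 MCF7 cells engineered to overexpress mouse MCT1 or human MCT4 were seeded at 2000/well and compound was added the next day. Cells were cultured 4 days in 5% CO2, then given MTT reagent for 5 h and solubilized with 2-propanol/0.04 N HCl. Absorbance was read at 570 and 630 nm, in triplicate. The highest concentration tested on MCF7_MCT4 cells was 10 μM.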
(In general: Tetrazolium dyes change colour on reduction, which living cells bring about.)

A further data set has as its system Raji. Description: Growth inhibition of human Raji cells after 96 hrs by MTT assay. Format: functional, cell-based. The procedure, abridged:
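Human Raji Burkitt lymphoma cells were seeded at 20000/well and cultured with compound or vehicle for 4 days (96 h) in 5% CO2. MTT reagent was added for 5 h, then 2-propanol/0.04 N HCl, and absorbance was read at 570 and 630 nm. EC50 came from curve fitting.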

The test system of data set [2] is MCF7. Briefly: Growth inhibition of human MCF7 cells overexpressing MCT4 up to 10 uM after 4 days by MTT assay. Particulars: mcf7, 96 h. Format: cell-based. The procedure, abridged: as §1
Data set [3] concerns the target T1, Monocarboxylate transporter 4 (Homo sapiens) (UniProt O15427).
T1 sequence (whole entry): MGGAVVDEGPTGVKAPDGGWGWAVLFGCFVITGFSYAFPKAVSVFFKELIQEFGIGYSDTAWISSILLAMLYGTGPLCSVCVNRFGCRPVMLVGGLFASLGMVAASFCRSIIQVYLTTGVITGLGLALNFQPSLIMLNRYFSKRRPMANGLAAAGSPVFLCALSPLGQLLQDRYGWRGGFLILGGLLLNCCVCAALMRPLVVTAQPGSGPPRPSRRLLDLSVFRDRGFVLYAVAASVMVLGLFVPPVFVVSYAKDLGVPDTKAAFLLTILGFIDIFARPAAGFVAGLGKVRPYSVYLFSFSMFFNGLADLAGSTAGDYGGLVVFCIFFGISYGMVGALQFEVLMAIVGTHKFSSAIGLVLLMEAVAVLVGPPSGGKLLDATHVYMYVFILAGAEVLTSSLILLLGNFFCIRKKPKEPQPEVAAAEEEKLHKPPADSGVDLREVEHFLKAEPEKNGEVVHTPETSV
Description: Inhibition of MCT4 (unknown origin) overexpressed in human MCF7 cells assessed as inhibition of transporter-mediated [14C]lactate transport after 10 mins by scintillation counting. Format: cell-based.

Data set [4] has as its system MCF7. Briefly: Growth inhibition of human MCF7 cells overexpressing MCT1 after 4 days by MTT assay. Format: functional, cell-based. Particulars: MCF7, 96 h. The procedure, abridged: as §1
Data set [5] relates to MCF7. Description: Growth inhibition of human MCF7 cells overexpressing MCT4 after 4 days by MTT assay. Format: cell-based. The note with it: MCF7, 96 h. The procedure, abridged:
as §1

Structures are written as SMILES. Active and inactive are the calls of the source. The calls are words filed in the database; no cut-off is given here.

Broadly, the EC50 is the concentration needed to bring the measured effect to its halfway point. A low value points to greater potency. Regarding `CC(C)Cn1c(=O)n(C)c(=O)c2nc(/C=C\CCCO)c(Cc3cccc4ccccc34)nc21`, the Activity result in the data set with MCF7 [1] is recorded as “Toxic”. In addition, the response in the data set with Raji was half-maximal at 70 nM (EC50).

`CC(C)Cn1c(=O)n(C)c(=O)c2nc(-c3nnn(C)c3CCCO)c(Cc3cccc4ccccc34)nc21` came in with a concentration for a half-maximal effect (EC50) in the data set with Raji of more than 10000 nM.

With `CC(C)Cn1c(=O)n(C)c(=O)c2nc(C(=O)N(C)CCCO)c(Cc3cccc4ccccc34)nc21`, the EC50 in the data set on Raji is more than 10000 nM.

Take `COCCCCCc1nc2c(=O)n(C)c(=O)n(CC(C)C)c2nc1Cc1cccc2ccccc12`: a half-maximal effect in the data set on Raji (EC50) was put at 5780 nM.

Compound `CC(C)Cn1c(=O)n(C)c(=O)c2nc([S+]([O-])CCCO)c(Cc3cccc4ccccc34)nc21` (stereo not drawn) came in with an EC50 in the data set on Raji of 1990 nM.

The compound `CC(C)Cn1c(=O)n(C)c(=O)c2nc(CCCCCCO)c(Cc3cccc4ccccc34)nc21` yielded an EC50 in the data set on Raji of 1690 nM.

`CC(C)Cn1c(=O)n(C)c(=O)c2nc(C(=O)NCCCO)c(Cc3cccc4ccccc34)nc21`: the EC50 with Raji was more than 10000 nM.

With `CC(C)Cn1c(=O)n(C)c(=O)c2nc(CCCCO)c(Cc3cccc4ccccc34)nc21`, a half-maximal response in the data set on Raji (EC50) required 285 nM. This counts as sub-micromolar.

`CC(C)Cn1c(=O)n(C)c(=O)c2nc(CCCCCO)c(Cc3cccc4ccccc34)nc21` showed an EC50 with Raji of 58 nM. Moreover, the Activity entry in the data set on MCF7 [2] is on record as “Non-toxic”.

In the data set with Raji, `CC(C)Cn1c(=O)n(C)c(=O)c2nc(SCCO)c(Cc3cccc4ccccc34)nc21` had an EC50 of 2850 nM. This lies in the single-digit micromolar range.

The compound `CC(C)Cn1c(=O)n(C)c(=O)c2nc(-c3[nH]nnc3CCCO)c(Cc3cccc4ccccc34)nc21` gave an EC50 with Raji of 6020 nM.

`CC(C)Cn1c(=O)n(C)c(=O)c2nc(SCCCCO)c(Cc3cccc4ccccc34)nc21`: in the data set with Raji, the EC50 amounted to 37 nM. For the same compound, the Activity entry in the data set with MCF7 [2] is on record as “Non-toxic”.

`CC(C)Cn1c(=O)n(C)c(=O)c2nc(SCCCO)c(Cc3cccc4ccccc34)nc21`: the EC50 with Raji turned out to be 151 nM.

Turning to `Cc1n[nH]c(C)c1Cc1nc2c(nc1CCCCCO)c(=O)n(C)c(=O)n2CC(C)C`, in the data set on Raji, the EC50 was more than 10000 nM.

Take `CC(C)Cn1c(=O)n(C)c(=O)c2c1nc(Cc1cccc3ccccc13)c(=O)n2CCCCO`: the response in the data set on Raji was half-maximal at 150 nM (EC50). This counts as sub-micromolar.

Turning to `CC(C)Cn1c(=O)n(C)c(=O)c2nc(-c3c(CCCO)nnn3C)c(Cc3cccc4ccccc34)nc21`, the EC50 with Raji was more than 10000 nM.

Consider `CC(C)Cn1c(=O)n(C)c(=O)c2c1nc(Cc1cccc3ccccc13)c(=O)n2CCCCCO`, for which the EC50 in the data set on Raji came to 1420 nM.

In the case of `CC(C)Cn1c(=O)n(C)c(=O)c2[nH]c(=O)c(Cc3cccc4ccccc34)nc21`, in the data set with Raji, the EC50 was more than 10000 nM.

In the case of `CC(C)Cn1c(=O)n(C)c(=O)c2c1nc(Cc1cccc3ccccc13)c(=O)n2CCCCCCO`, the EC50 in the data set with Raji is more than 10000 nM.

For `CC(C)Cc1nn(C)c(=O)c2c(SCCCO)n(Cc3cccc4ccccc34)cc12`, the figures for the EC50 in the data set with Raji, in the data set with MCF7 [4] and with MCF7 [5] were 0.5 nM, 21 nM and more than 10000 nM, respectively. The inhibition entry in data set [3] is “inactive”.

Consider `CC(C)Cn1c(=O)n(C)c(=O)c2nc(S(=O)(=O)CCCO)c(Cc3cccc4ccccc34)nc21`, for which the EC50 with Raji turned out to be 3750 nM.

Take `Cc1n[nH]c(C)c1Cc1sc2c(c1C(=O)N1C[C@H](O)CO1)c(=O)n(C)c(=O)n2CC(C)C`: in the data set on Raji, a half-maximal effect (EC50) was put at 18 nM.
